Test results from EPA's CvTdb concentration-time database.

Key:
rat [1] = conditions: dosed: benzo[a]pyrene, 50 umol/kg, oral, male, Wistar
rat [2] = conditions: dosed: benzo[a]pyrene, 20 umol/kg, oral, male, Wistar
rat [3] = conditions: dosed: benzo[a]pyrene, 10 umol/kg, oral, male, Wistar
rat [4] = conditions: dosed: benzo[a]pyrene, 20 umol/kg, dermal, duration: continuous, male, Wistar
rat [5] = conditions: dosed: benzo[a]pyrene, 50 umol/kg, dermal, duration: continuous, male, Wistar
rat [6] = conditions: dosed: benzo[a]pyrene, 10 umol/kg, dermal, duration: continuous, male, Wistar
rat [7] = experiment: concentration in blood after dosing; conditions: dosed: perchloroethylene, 12500 ppm, dermal, duration: 4 hr, male, F344
rat [8] = experiment: concentration in blood after dosing; conditions: dosed: perchloroethylene, 12500 ppm, dermal, duration: 4 hr, male, F344; remark: listed apart in the source
rat [9] = experiment: concentration in blood after dosing; conditions: dosed: perchloroethylene, 12500 ppm, dermal, duration: 4 hr, male, F344; remark: listed apart in the source
rat [10] = experiment: concentration in blood after dosing; conditions: dosed: perchloroethylene, 12500 ppm, dermal, duration: 4 hr, male, F344; remark: listed apart in the source
rat [11] = experiment: amount in urine after dosing (umol); conditions: dosed: tert-amyl methyl ether, 38.4 ppm, inhalation, duration: 4 hr, F344 (Harlan Winkelmann)
human = experiment: amount in urine after dosing (umol); conditions: dosed: tert-amyl methyl ether, 38.4 ppm, inhalation, duration: 4 hr
Summary of the method: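 A PubMed search, classifier screening and manual review identified published in vivo toxicokinetic studies, which together with two structured collections supplied concentration-versus-time and amount-versus-time points. Points were mostly digitised from plot screenshots with WebPlotDigitizer, otherwise copied from tables. Dose, route, subject details and medium were hand-curated from each paper, and sampling and analytical methods are those of the sources, often unreported.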

Rat [12] = experiment: concentration in blood after dosing; conditions: dosed: Naphthalene, iv, F344
Rat [13] = experiment: concentration in blood after dosing; conditions: dosed: Naphthalene, 1 mg/kg, iv, Male, F344
Rat [14] = experiment: concentration in blood after dosing; conditions: dosed: Naphthalene, 3 mg/kg, iv, Male, F344
Rat [15] = experiment: concentration in blood after dosing; conditions: dosed: Naphthalene, 3 mg/kg, iv, Female, F344
Rat [16] = experiment: concentration in blood after dosing; conditions: dosed: Naphthalene, 1 mg/kg, iv, Female, F344
Rat [17] = experiment: concentration in blood after dosing; conditions: dosed: Naphthalene, 1 mg/kg, iv, Male, F344; remark: listed apart in the source
Rat [18] = experiment: concentration in blood after dosing; conditions: dosed: Naphthalene, 1 mg/kg, iv, Female, F344; remark: listed apart in the source
Rat [19] = experiment: concentration in blood after dosing; conditions: dosed: Naphthalene, 3 mg/kg, iv, Male, F344; remark: listed apart in the source
Rat [20] = experiment: concentration in blood after dosing; conditions: dosed: Naphthalene, 10 mg/kg, iv, Male, F344
Rat [21] = experiment: concentration in blood after dosing; conditions: dosed: Naphthalene, 10 mg/kg, iv, Male, F344; remark: listed apart in the source

Oc1ccc2ccc3c4ccccc4cc4ccc1c2c43 [3-OH-benzo[a]pyrene]
Conditions | amount in urine after dosing [µg]
rat [1], 23.43 h | 7.37
rat [1], 47.73 h | 18.4
rat [1], 71.9 h | 31.3
rat [1], 95.37 h | 33.1
rat [1], 120.29 h | 33.4
rat [1], 144.04 h | 33.6
rat [2], 24.03 h | 3.66
rat [2], 47.78 h | 5.43
rat [2], 72.42 h | 7.03
rat [2], 96.58 h | 7.51
rat [2], 121.02 h | 8.21
rat [2], 144.77 h | 8.23
rat [3], 23.94 h | 0.884
rat [3], 48.41 h | 1.94
rat [3], 72.16 h | 3.75
rat [3], 96.63 h | 4.84
rat [3], 120.41 h | 5.22
rat [3], 144.81 h | 5.41
rat [4], 23.4 h | 0.591
rat [4], 48.57 h | 2.38
rat [4], 72.51 h | 6.61
rat [4], 96.49 h | 9.6
rat [4], 120.43 h | 10.6
rat [4], 145.24 h | 11
rat [5], 23.15 h | 4.97
rat [5], 47.4 h | 8.97
rat [5], 71.67 h | 13.3
rat [5], 95.8 h | 17.3
rat [5], 120.35 h | 20
rat [5], 144.4 h | 20.8
rat [6], 23.76 h | 0.169
rat [6], 48.25 h | 1.6
rat [6], 72.44 h | 5.62
rat [6], 96.26 h | 8.27
rat [6], 120.41 h | 10.3
rat [6], 145.21 h | 10.7

ClC(Cl)=C(Cl)Cl [perchloroethylene]
concentration in blood [ng/mL]
Conditions | 0.5 h | 1 h | 2 h | 3 h | 4 h
rat [7] | 20600 | 21100 | 21500 | 25200 | 29200
rat [8] | 6940 | 32300 | 29900 | 17500 | 32300
rat [9] | 3610 | 15200 | 19600 | 13900 | 29200
rat [10] | 17000 | 45000 | 39600 | 31600 | 42600

CCC(C)(O)C(=O)O (stereo not drawn) [2-hydroxy-2-methyl butyrate]
Conditions | amount in urine
human, 0.1093 h | 54.7
human, 6.284 h | 93.4
human, 12.15 h | 100
human, 18.2 h | 59.9
human, 24.12 h | 39.1
human, 30.12 h | 33.6
human, 36.29 h | 57.8
human, 42.13 h | 29.8
human, 48.22 h | 51.6
rat [11], 5.978 h | 0.204
rat [11], 12 h | 0.29
rat [11], 18.07 h | 0.213
rat [11], 24.08 h | 0.0776
rat [11], 29.94 h | 0.0345
rat [11], 36.02 h | 0.092
rat [11], 42.04 h | 0.103
rat [11], 48.11 h | 0.0517

c1ccc2ccccc2c1 [Naphthalene]
concentration in blood [ng/mL], Rat [12]
Conditions | 1 mg/kg | 3 mg/kg | 10 mg/kg
1 h, Female | – | 80 | –
1 h, Male | 34.8 | 172 | 446
2 h, Female | – | 35.1 | –
2 h, Male | – | 233 | 214
2 min, Female | 1330 | 2780 | –
2 min, Male | 3260 | 260 | –
4 h, Male | – | 87.1 | 90
5 min, Female | 770 | 1480 | –
5 min, Male | 677 | 152 | 11200
6 h, Male | – | 90.9 | 58.5
8 h, Male | – | 20.6 | 38.1
10 min, Female | 407 | 1380 | –
10 min, Male | 315 | 215 | 6220
12 h, Male | – | – | 21.5
20 min, Female | 120 | 375 | –
20 min, Male | 107 | 185 | 2850
40 min, Female | 43 | 125 | –
40 min, Male | – | 173 | 860

concentration in blood [ng/mL]
Conditions | 1 h | 2 h | 2 min | 4 h | 5 min | 6 h | 8 h | 10 min | 20 min | 40 min
Rat [13] | 30.5 | – | 1300 | – | 625 | – | – | 340 | 82.5 | 46.6
Rat [14] | 133 | 52.1 | 6890 | 19.3 | 4770 | – | – | 2440 | 736 | 255
Rat [15] | 103 | 47 | 2870 | 26.7 | 1900 | 27.7 | 24.2 | 942 | 468 | 151
Rat [16] | 21.2 | – | 1740 | – | 548 | – | – | 204 | 29.3 | 34.3
Rat [17] | 36.2 | – | 1390 | – | 701 | – | – | 312 | 127 | 54.8
Rat [18] | – | – | 21.4 | – | 51.6 | 23.6 | – | – | 20.5 | –
Rat [19] | 169 | 82.8 | – | – | 2000 | – | – | 3690 | 1240 | 306
Rat [20] | 487 | 172 | – | 90.2 | 8740 | 47.3 | 33.3 | 4000 | 2610 | 661
Rat [21] | 407 | 172 | – | 76.7 | 8050 | 38.2 | – | 4930 | 2640 | 839
